Assay results reported in ChEMBL document CHEMBL4311980, “Discovery of 2-isoxazol-3-yl-acetamide analogues as heat shock protein 90 (HSP90) inhibitors with significant anti-HIV activity” (Eur J Med Chem, 2019).
Active and inactive are the calls of the source. The rule behind the calls is not given here.

Columns and labels:
[1] = Cytotoxicity against human TZM-bl cells assessed as maximum non-cytotoxic concentration after 48 hrs by MTT assay; assay type: cell-based; conditions: read-out: MNCC
Summary of the method: (§1)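 Cells were seeded at 25,000/well in complete medium with compound at different concentrations, with untreated and DMSO controls, and incubated 48 h. MTT (5 mg/mL stock) was added for 4 h at 37 °C in the dark. Formazan was dissolved in isopropanol and A570 read. CC50 and highest non-cytotoxic concentration were derived from this assay.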

[2] = tested on: Human immunodeficiency virus 1; test: Antiviral activity against HIV-1 NL4-3 infected in human TZM-bl cells assessed as reduction in viral replication at 1000 nM measured at 48 hrs post-infection by steady-glo reporter gene assay relative to control; assay type: functional; conditions: Human immunodeficiency virus 1, NL4-3, TZM-bl
Summary of the method: (§2)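 TZM-bl cells (0.15×10^6/well) were infected with 0.5 MOI HIV-1 NL4-3 12 h after seeding and treated at the highest non-cytotoxic concentration, which was set by MTT assay. At 48 h post-infection, cells were lysed and mixed 1:1 with Steady-Glo substrate, and luminescence was read.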

[3] = Cytotoxicity against human CEM-GFP cells assessed as reduction in cell viability after 48 hrs by MTT assay; assay type: cell-based; summary of the method: as §1
[4] = tested on: Human immunodeficiency virus 1; test: Antiviral activity against HIV-1 NL4-3 infected in human CEM-GFP cells assessed as suppression of viral replication by measuring reduction in p24 level measured at 72 hrs post-infection by ELISA; assay type: functional, organism-based; conditions: Human immunodeficiency virus 1, NL4-3, CEM-GFP
Summary of the method: (§3)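 Cells were incubated with 0.5 MOI virus in the presence of polybrene at 37 °C for 4 h with intermittent mixing, then washed and plated in complete RPMI-1640. Compound added at different concentrations, with untreated and DMSO controls. PBMC were PHA-activated. Supernatant p24 measured by capture ELISA (A450) at 72 h. % inhibition calculated relative to untreated cells.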

[5] = Cytotoxicity against human Jurkat J6 cells assessed as reduction in cell viability after 48 hrs by MTT assay; assay type: cell-based; summary of the method: as §1
[6] = Cytotoxicity against human U937 cells assessed as reduction in cell viability after 48 hrs by MTT assay; assay type: cell-based, U-937; summary of the method: as §1
[7] = Cytotoxicity against human PBMC assessed as reduction in cell viability after 48 hrs by MTT assay; assay type: cell-based; summary of the method: as §1
[8] = tested on: Human immunodeficiency virus 1; test: Antiviral activity against HIV-1 NL4-3 infected in human Jurkat J6 cells assessed as suppression of viral replication by measuring reduction in p24 level measured at 72 hrs post-infection by ELISA; assay type: functional, organism-based; conditions: Human immunodeficiency virus 1, Jurkat; summary of the method: as §3
[9] = tested on: Human immunodeficiency virus 1; test: Antiviral activity against HIV-1 NL4-3 infected in human U937 cells assessed as suppression of viral replication by measuring reduction in p24 level measured at 72 hrs post-infection by ELISA; assay type: functional, organism-based; conditions: Human immunodeficiency virus 1, U-937, 72 h; summary of the method: as §3
[10] = tested on: Human immunodeficiency virus 1; test: Antiviral activity against HIV-1 NL4-3 infected in human PBMC assessed as suppression of viral replication by measuring reduction in p24 level measured at 72 hrs post-infection by ELISA; assay type: functional, organism-based; conditions: Human immunodeficiency virus 1, 72 h; summary of the method: as §3
[11] = Therapeutic index, ratio of CC50 for human Jurkat J6 cells to IC50 for antiviral activity against HIV-1 NL4-3 infected in human Jurkat J6 cells; assay type: toxicity, cell-based; conditions: read-out: Ratio CC50/IC50
Summary of the method: (§4)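 IC50 was determined from p24 ELISA 72 h after 0.5 MOI HIV-1 NL4-3 infection with compound at different concentrations. Therapeutic index = CC50/IC50.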

[12] = Therapeutic index, ratio of CC50 for human U937 cells to IC50 for antiviral activity against HIV-1 NL4-3 infected in human U937 cells; assay type: toxicity, cell-based; conditions: read-out: Ratio CC50/IC50; summary of the method: as §4
[13] = Therapeutic index, ratio of CC50 for human PBMC to IC50 for antiviral activity against HIV-1 NL4-3 infected in human PBMC; assay type: toxicity; conditions: read-out: Ratio CC50/IC50; summary of the method: as §4
HIV-1 M:B [14] = test: Antiviral activity against X4 tropic HIV-1 subtype-B 3B infected in human CEM-GFP cells assessed as suppression of viral replication by measuring reduction in p24 level measured at 72 hrs post-infection by ELISA; assay type: functional, cell-based; summary of the method: as §3
[15] = tested on: Human immunodeficiency virus 1; test: Antiviral activity against R5X4 tropic HIV-1 subtype-B 89.6 infected in human CEM-GFP cells assessed as suppression of viral replication by measuring reduction in p24 level measured at 72 hrs post-infection by ELISA; assay type: functional, organism-based; conditions: M:B_89.6; summary of the method: as §3
HIV-1 M:B [16] = test: Antiviral activity against R5 tropic HIV-1 subtype-B ADA infected in human CEM-GFP cells assessed as suppression of viral replication by measuring reduction in p24 level measured at 72 hrs post-infection by ELISA; assay type: functional, cell-based; summary of the method: as §3
[17] = tested on: Human immunodeficiency virus 1; test: Antiviral activity against HIV-1 subtype C isolate indeiC infected in human CEM-GFP cells assessed as suppression of viral replication by measuring reduction in p24 level measured at 72 hrs post-infection by ELISA; assay type: functional, organism-based; summary of the method: as §3
HIV-1 M:B [18] = test: Antiviral activity against X4 tropic HIV-1 subtype-B 3B infected in human PBMC assessed as suppression of viral replication by measuring reduction in p24 level measured at 72 hrs post-infection by ELISA; assay type: functional; summary of the method: as §3
[19] = tested on: Human immunodeficiency virus 1; test: Antiviral activity against R5X4 tropic HIV-1 subtype-B 89.6 infected in human PBMC assessed as suppression of viral replication by measuring reduction in p24 level measured at 72 hrs post-infection by ELISA; assay type: functional, organism-based; conditions: M:B_89.6; summary of the method: as §3
HIV-1 M:B [20] = test: Antiviral activity against R5 tropic HIV-1 subtype-B ADA infected in human PBMC assessed as suppression of viral replication by measuring reduction in p24 level measured at 72 hrs post-infection by ELISA; assay type: functional; summary of the method: as §3
[21] = tested on: Human immunodeficiency virus 1; test: Antiviral activity against HIV-1 subtype C isolate indeiC infected in human PBMC cells assessed as suppression of viral replication by measuring reduction in p24 level measured at 72 hrs post-infection by ELISA; assay type: functional, organism-based; summary of the method: as §3
[22] = tested on: Human immunodeficiency virus 1; test: Antiviral activity against 0.01 to 0 1 MOI HIV-1 NL4-3 infected in human CEM-GFP cells assessed as suppression of viral replication by measuring reduction in p24 level at 1 uM measured at 72 hrs post-infection by ELISA; assay type: functional, organism-based
Summary of the method: (§5)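 Cells infected with HIV-1 NL4-3 at MOI 0.01, 0.1 or 1 in the presence of polybrene at 37 °C for 4 h. Cells then washed in serum-free RPMI-1640 and plated in complete RPMI-1640 with compound at its highest non-cytotoxic concentration. Untreated and DMSO controls. Supernatant p24 measured by antigen-capture ELISA (A450) at 72 h post-infection. % inhibition = (untreated − treated p24)/untreated p24 × 100.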

[23] = tested on: Human immunodeficiency virus 1; test: Antiviral activity against 0.01 to 0 1 MOI HIV-1 NL4-3 infected in human PBMC assessed as suppression of viral replication by measuring reduction in p24 level at 1 uM measured at 72 hrs post-infection by ELISA; assay type: functional, organism-based; summary of the method: as §5
[24] = molecular target: Human immunodeficiency virus type 1 reverse transcriptase (Human immunodeficiency virus 1) (UniProt Q72547); test: Inhibition of HIV-1 reverse transcriptase RNA-dependent DNA polymerase activity assessed as reduction in biotin-dUTP incorporation at 1 uM using poly(A)/oligo (dT)15 as template/primer by ELISA
Summary of the method: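 RNA-dependent DNA polymerase activity of HIV-1 RT was tested with a colorimetric reverse transcriptase kit. Nevirapine served as positive control, with untreated and DMSO vehicle wells. Compound was tested at its highest non-cytotoxic concentration. n = 3.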

[25] = molecular target: Protease (Human immunodeficiency virus 1) (UniProt Q9YQ12); test: Inhibition of HIV-1 protease at 1 uM using synthetic peptide as substrate after 15 mins by fluorimetric based assay
Summary of the method: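 Cell-free fluorometric protease kit. HIV-1 protease was diluted in reaction buffer and loaded at 10 nmol/well with or without compound. Indinavir served as positive control, with untreated and DMSO controls. Fluorescence (Ex/Em 330/450 nm) was read 15 min after addition. n = 3.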

[26] = tested on: Human immunodeficiency virus 1; test: Antiviral activity against HIV-1 NL4-3 infected in CEM-GFP cells assessed as reduction in HSP90 expression measured at 72 hrs post-infection by immunoblotting analysis; assay type: functional, organism-based
Summary of the method: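 CEM-GFP cells were infected with 0.5 MOI HIV-1 NL4-3 with or without compound, with DMSO as vehicle control. At 72 h post-infection, HSP90 protein was measured by immunoblotting and quantified by densitometry.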

[27] = molecular target: Heat shock protein HSP90 (Homo sapiens) (UniProt P07900+P08238); test: Inhibition of HSP90 (unknown origin) expressed in HEK-293T cells assessed as reduction in Tat-mediated transactivation at 1 uM measured at 48 hrs post-transfection by LTR-driven luciferase reporter gene assay; assay type: cell-based
Summary of the method: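 HEK-293T cells were co-transfected with p-LTR-Luc and Tat using PEI in the presence or absence of compound. At 48 h post-transfection, cells were harvested and luminescence and fluorescence were measured.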

[28] = Therapeutic index, ratio of CC50 for human CEM-GFP cells to IC50 for antiviral activity against HIV-1 NL4-3 infected in human CEM-GFP cells; assay type: toxicity, cell-based; conditions: read-out: Ratio CC50/IC50; summary of the method: as §4
[29] = Ratio of therapeutic index for compound to therapeutic index of AZT
[30] = Ratio of therapeutic index for compound to therapeutic index of AUY922
[31] = tested on: Human immunodeficiency virus 1; test: Antiviral activity against HIV1 NL4-3 infected in human TZM-bl cells assessed as reduction in viral replication at 100 nM measured at 48 hrs post-infection by steady-glo reporter gene assay relative to control; assay type: functional; conditions: Human immunodeficiency virus 1, NL4-3, TZM-bl; summary of the method: as §2

Protease (Human immunodeficiency virus 1), sequence (Q9YQ12 as listed by the source): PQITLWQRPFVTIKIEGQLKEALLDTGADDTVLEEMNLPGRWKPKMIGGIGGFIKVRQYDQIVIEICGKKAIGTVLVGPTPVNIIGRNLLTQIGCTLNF

`CC(C)NC(=O)Cc1cc(-c2ccccc2)on1` gave an MNTC at 48 h [1] of 1000 nM, an inhibition at 1 µM [2] of 85% and a CC50 at 48 h [3] of 65.6 µM. The IC50 [4] was 0.0395 µM, the CC50 at 48 h [5] was 60.3 µM and the CC50 at 48 h [6] was 56.6 µM. For the same molecule, the CC50 at 48 h [7] was 67.9 µM, the IC50 [8] was 0.0527 µM and the IC50 [9] was 0.053 µM. It also gave an IC50 [10] of 0.0562 µM, a selectivity ratio [11] of 1140 and a selectivity ratio [12] of 1070. For the same molecule, the selectivity ratio [13] was 1210, the inhibition (HIV-1 M:B [14]) was “Active” and the inhibition [15] was “Active”. The inhibition (HIV-1 M:B [16]) was “Active”, the inhibition [17] was “Active” and the inhibition (HIV-1 M:B [18]) was “Active”. The inhibition [19] was “Active”, the inhibition (HIV-1 M:B [20]) was “Active” and the inhibition [21] was “Active”. The inhibition [22] was “Active”, the inhibition [23] was “Active” and the inhibition [24] was “inactive”. The inhibition [25] was “inactive”, the Activity [26] was “Active” and the inhibition [27] was “Active”. For the same molecule, the selectivity ratio [28] was 1660, the Ratio [29] was 1.5 and the Ratio [30] was 3.5.

With `Cc1ccccc1NC(=O)Cc1cc(-c2ccccc2)on1` the MNTC at 48 h [1] was 1000 nM and the inhibition at 1 µM [2] was 23.5%.

`O=C(Cc1cc(-c2ccccc2)on1)Nc1ccc(Cl)cc1` gave an MNTC at 48 h [1] of 100 nM and an inhibition at 0.1 µM [31] of 49%.

`O=C(Cc1cc(-c2ccco2)on1)Nc1ccc(O)cc1` gave an MNTC at 48 h [1] of 1000 nM and an inhibition at 1 µM [2] of 53.1%.

Molecule `CCNC(=O)c1noc(-c2cc(C(C)C)c(O)cc2O)c1-c1ccc(CN2CCOCC2)cc1` [LUMINESPIB] has an MNTC at 48 h [1] of 1000 nM, an inhibition at 1 µM [2] of 88.3% and a CC50 at 48 h [3] of 31.1 µM. The IC50 [4] was 0.0663 µM and the selectivity ratio [28] was 470.

With `Cc1ccc(NC(=O)Cc2cc(-c3ccccc3)on2)cc1` the MNTC at 48 h [1] was 1000 nM, the inhibition at 1 µM [2] was 98.4% and the CC50 at 48 h [3] was 44 µM. It also gave an IC50 [4] of 0.0868 µM and a selectivity ratio [28] of 507.

`Cc1cccc(NC(=O)Cc2cc(-c3ccccc3)on2)c1` gave an MNTC at 48 h [1] of 100 nM and an inhibition at 0.1 µM [31] of 33.3%.

`Cc1ccc(NC(=O)Cc2cc(-c3cccs3)on2)cc1` gave an MNTC at 48 h [1] of 100 nM and an inhibition at 0.1 µM [31] of 56.9%.

`COc1ccc(-c2cc(CC(=O)Nc3cccc(C)c3)no2)cc1` showed an MNTC at 48 h [1] of 1000 nM, an inhibition at 1 µM [2] of 95.5% and a CC50 at 48 h [3] of 15.7 µM. It also gave an IC50 [4] of 0.284 µM and a selectivity ratio [28] of 55.1.
